Assay outcomes as filed in PubChem.
V-ATPase pH: regulators of yeast V-ATPase proton pumping, primary screen, pHLuorin cytosolic pH fluorescence; S. cerevisiae; hit rate 0.37% among 350,000; response, % at 10 µM; AID 504577, 2011; in the data active means response mostly above about 7.3%, no sharp cut-off; inactive means mostly below about 5.4%; further: actives read high
Arrestin-AP2 inh: inhibitors of beta-arrestin/AP2 binding, primary screen, biochemical, GPCR trafficking, flow cytometry. FITC-arrestin peptide / GST-AP2 beads; AP2 beta2 appendage carries R879A mutation. inhibition, % at 10 µM. hit rate 0.31% among 340,000. AID 504490, 2011;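 active means inhibition above a set limit, near 3 SD of compounds lacking own fluorescence, cut at about 54% in these data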
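system = GST-tagged AP2 beta2-adaptin appendage (R879A) on 4 µm glutathione beads | reagent = FITC-labelled arrestin peptide probe, 50 nM final | schedule = compound with beads 12 min RT, then probe 1 h RT | signal = HyperCyt-sampled flow cytometry, FL1 channel, ex 488/em 535 nm | read-out = percent response from loss of bead-bound FITC fluorescence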
Xi reactivation: activators of inactive X chromosome reactivation, primary screen, imaging, XiGFP fibroblasts, GFP high-content imaging, set 2; XiGFP mouse fibroblasts, % GFP-positive cells imaging, 3 d; cells co-treated with 5-aza-dC sensitizer; scaled so ellipticine positive control = 100%; activation, % at 7.58 µM; AID 743238, 2013; hit rate 0.055% among 360,000;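 active means mean normalized replicate activation at least 10% and every replicate at or above 10%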
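Material: SV40-immortalized XiGFP fibroblast cells, line 68-5-11 | Buffer or medium: DMEM containing 5-aza-dC | Dosing: One concentration, pinned | Times: 3 d treatment, 15 min room-temperature fixation | Controls: Ellipticine 6 µM positive control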
beta cell repl: inducers of MIN6 beta-cell proliferation, primary screen, ATP luminescence, uHTS; MIN6 cells proliferation, ATPlite luminescence, 48 h; cells starved in 0.2% serum; 100% = growth in 10% serum; proliferation, % at 10 µM; hit rate 0.29% among 330,000; AID 2380, 2010;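 active means compounds whose signal lies at least 3.5 SD above the mean of all wells on their plate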
T cell HTS: modulators of CD8 T cell-vesicle binding, primary screen, mouse 2C CD8+ T cells, flow cytometry. 2C CD8+ T cell-vesicle binding; stronger effect = lower value. response (vesicle binding), % at 7 µM. hit rate 0.068% among 330,000. AID 2052, 2009;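 active means response, share of CD8 T cells binding vesicles, and their 90th percentile fluorescence all below set limits, cut at about 80% in these data, passing the limit was not always enough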;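 further: values below 100% mean blocked vesicle binding to the CD8+ T cells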
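Material: murine 2C transgenic CD8+ T lymphocytes / Also added: QL9-peptide-loaded Drosophila micro-vesicles bearing Ld, ICAM-1 and B7-1 / Schedule: binding step 1.5 h, 37 °C, antibody labelling 20 min, ice / Signal: flow cytometry, PE anti-B7-1 (FL2) versus Alexa647 anti-CD8 (FL8), PFA-fixed / Evaluation: percent CD8+ FL2 mean versus row control / Benchmarks: naked versus QL9-loaded vesicles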
NTR1 ag: agonists of human NTR1, primary screen, imaging, U2OS cells, beta-arrestin-GFP, high content. Neurotensin receptor type 1 (Homo sapiens), P30989. activation, % at 20 µM. hit rate 0.17% among 330,000. AID 493036, 2011. NTR1-U2OS beta-arrestin-GFP spot imaging, agonist mode;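 active means activation at or above 40% of the spot to cytoplasm intensity ratio, with at least 20 cells analyzed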
Target sequence (P30989 whole entry, looked up): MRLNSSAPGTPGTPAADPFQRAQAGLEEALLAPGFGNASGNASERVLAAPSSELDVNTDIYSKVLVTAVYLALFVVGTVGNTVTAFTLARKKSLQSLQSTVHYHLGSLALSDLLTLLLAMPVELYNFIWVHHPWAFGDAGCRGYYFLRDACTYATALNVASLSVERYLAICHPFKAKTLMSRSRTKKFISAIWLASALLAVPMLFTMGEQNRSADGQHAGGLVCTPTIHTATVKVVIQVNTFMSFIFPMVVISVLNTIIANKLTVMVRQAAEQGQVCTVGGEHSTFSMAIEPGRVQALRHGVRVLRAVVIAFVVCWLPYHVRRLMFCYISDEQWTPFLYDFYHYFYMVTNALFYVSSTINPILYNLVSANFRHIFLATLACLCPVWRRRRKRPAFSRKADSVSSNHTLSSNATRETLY
VATPase regulator: yeast V-ATPase proton pumping modulators, confirmation, S. cerevisiae, pH-sensitive GFP, second cherry-pick | shares compounds with V-ATPase pH | S. cerevisiae pHLuorin cytosolic pH, V-ATPase proton transport | response, % at 10 µM | hit rate 2% among 980 | AID 602197, 2012; in the data active means response above about 24%
Numbers stand for hits; - = inactive; . = no result shown. Only some compounds are listed: those with a hit (about 0.89% of all), similar ones and a draw of the others.

SMILES	V-ATPase pH	Arrestin-AP2 inh	Xi reactivation	beta cell repl	T cell HTS	NTR1 ag	VATPase regulator
Cc1ccc(S(=O)(=O)N2CCN(C(=O)COC(=O)c3cccnc3Cl)CC2)c(C)c1	13	-	-	-	-	-	-
NC(=O)CSc1nnc(-c2ccc3c(c2)OCO3)o1	5.5	-	-	-	-	-	-
CNC[C@@H]1Oc2ccccc2CC(=O)N(C)C[C@@H]1C	.	.	-	.	.	.	.
C[C@H](c1ccccc1)n1nnc(COCc2ccccc2)c1C#CCOCc1ccccc1	9.9	-	-	-	-	-	-
Clc1cccc(/C=N/N2CCN(Cc3ccccc3)CC2)c1	14	-	-	-	-	-	-
COc1ccc(OC)c(CNC(=O)C2CCN(S(C)(=O)=O)CC2)c1	11	-	-	-	-	-	-
O=C(O)CSc1nnc(-c2ccccc2)o1	-	-	.	-	-	-	-
CNC(=O)C[C@@H]1CC[C@@H]2[C@H](COc3ccc(NC(=O)NCc4ccccc4)cc3C(=O)N2C)O1	.	.	-	.	.	.	.
C[C@@H]1CCCCO[C@@H](CN(C)S(C)(=O)=O)[C@@H](C)CN([C@H](C)CO)C(=O)c2cc(NC(=O)Nc3ccc(F)cc3)ccc2O1	.	.	-	.	.	.	.
CCc1sc(C(=O)NCc2ccco2)cc1C	12	-	-	-	-	-	-
C[C@@H]1CN([C@H](C)CO)C(=O)Cc2cc(NC(=O)Cc3cn(C)c4ccccc34)ccc2O[C@H]1CN(C)S(=O)(=O)c1ccccc1	.	.	-	.	.	.	.
Cc1noc(C)c1NC(=O)Nc1cccc2c1O[C@@H](CN(C)C(=O)Nc1ccc(F)cc1)[C@@H](C)CN([C@@H](C)CO)C2=O	.	.	-	.	.	.	.
O=C(N/N=C/c1ccc(O)cc1O)c1ccncc1	6.8	-	-	-	-	-	-
COC(=O)C(NNc1ccc(F)cc1)(NC(=O)c1ccccc1)C(F)(F)F (centres undefined)	-	-	-	.	-	.	.
CN(CCOc1ccc(-c2ccn(S(=O)(=O)c3ccc(Cl)cc3)n2)cc1)c1ccccn1	10	-	.	-	-	-	-
CCOC(=O)Cn1c(=O)c(-c2ccccc2NCc2ccccc2)nc2ccccc21	-	-	.	-	-	-	-
COc1ccc(CNCC(O)(c2ccccc2)c2ccc(Cl)cc2)cc1 (centres undefined)	11	-	.	-	-	-	-
CC1CCN(C(=O)Cn2cnc3c(cnn3C(C)(C)C)c2=O)CC1	11	-	-	-	-	-	-
COCCn1c(=O)[nH]c2cc(C(=O)N3CCN(c4ccccc4OC)CC3)ccc2c1=O	10	-	.	-	-	-	-
O=c1c2ccccc2sn1-c1cccc(Cl)c1	-	.	-	.	.	.	-
Cc1ccc(C(=O)CCC(=O)N2CCN(c3ccccc3O)CC2)cc1	11	-	-	-	-	-	-
O=C(C[C@H]1C=C[C@@H](NS(=O)(=O)c2ccccc2)[C@@H](CO)O1)N1CCN(c2ccccc2)CC1	.	.	-	.	.	.	.
CCc1nn(CC(=O)N2CCCCCC2)c(=O)c2cc3ccccc3n12	13.1	-	-	-	-	-	-
COc1cccc(C2C(C(=O)c3cc4ccccc4o3)=C(O)C(=O)N2CCN(C)C)c1OC (centres undefined)	13	-	.	-	-	-	-
CC(C)(C)c1cc(C(=O)N/N=C/c2cc3c(cc2Br)OCO3)n[nH]1	11	-	-	-	-	-	-
COc1ccc(NC(=O)Nc2ccc3c(c2)C(=O)N([C@H](C)CO)C[C@H](C)[C@@H](CN(C)C)OCCCC[C@@H](C)O3)cc1	.	.	-	.	.	.	.
Cc1nc(C)c(-c2ccc(SCc3ccccc3C)nn2)s1	10	-	-	-	-	-	-
C[C@H]1CN([C@@H](C)CO)C(=O)c2cc(NC(=O)Cn3cnnn3)ccc2O[C@H]1CN(C)Cc1ccc(-c2ccccc2)cc1	.	.	-	.	.	.	.
COC(=O)c1cc(OC)c(OC)cc1NC(=S)N1CCOCC1	-	-	-	-	.	-	.
